Data from ChEMBL document CHEMBL3124843, “Synthesis, cytostatic, antimicrobial, and anti-HCV activity of 6-substituted 7-(het)aryl-7-deazapurine ribonucleosides” (J Med Chem, 2014).
Activity calls are given as the source filed them. How the calls were made is not given here.

Experiments:
Pseudomonas aeruginosa [1] = experiment: Antibacterial activity against Pseudomonas aeruginosa CCM 3955 after 24 hrs; type: functional, organism-based
Pichia kudriavzevii = experiment: Antifungal activity against Candida crusei after 48 hrs; type: functional, organism-based
A549 = experiment: Cytostatic activity against human A549 cells after 72 hrs by MTT assay; type: functional, cell-based; details: A549, 72 h
Outline: (§1)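 IC50 is the concentration that cuts cell growth by 50%, read by quantitative metabolic MTT staining after a 3-day treatment. The resistant sublines were made by raising the concentration of the cytotoxic drug step by step. CEM-DNR-bulk (daunorubicin-selected) stably overexpresses mrp-1. K562-TAX (paclitaxel-selected) expresses only mdr-1. HCT116p53−/− carries null p53 alleles. BJ and MRC-5 are nonmalignant fibroblasts.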

Pseudomonas aeruginosa [2] = experiment: Antibacterial activity against multi-resistant Pseudomonas aeruginosa A/16575 after 24 hrs; type: functional, organism-based
HepG2 = experiment: Antiproliferative activity against human HepG2 cells after 72 hrs by XTT assay; type: functional, cell-based; details: HepG2, 72 h
Enterococcus faecalis = experiment: Antibacterial activity against Enterococcus faecalis CCM 4224 after 24 hrs; type: functional, organism-based
Candida tropicalis = experiment: Antifungal activity against Candida tropicalis after 48 hrs; type: functional, organism-based
Escherichia coli [3] = experiment: Antibacterial activity against multi-resistant Escherichia coli C/16702 after 24 hrs; type: functional, organism-based
Candida parapsilosis = experiment: Antifungal activity against Candida parapsilosis after 48 hrs; type: functional, organism-based
Escherichia coli [4] = experiment: Antibacterial activity against Escherichia coli CCM 3954 after 24 hrs; type: functional, organism-based
HL-60 = experiment: Antiproliferative activity against human HL60 cells after 72 hrs by XTT assay; type: functional, cell-based; details: HL-60, 72 h
Outline: (§2)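 Antiproliferative test on HL-60 promyelocytic leukemia and HeLa S3 cervical carcinoma cells growing in liquid suspension.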

K562 [5] = experiment: Cytostatic activity against paclitaxel-resistant human K562 cells after 72 hrs by MTT assay; type: functional, cell-based; details: K562, 72 h; outline: as §1
HCT-116 [6] = experiment: Cytostatic activity against p53-deficient human HCT116 cells after 72 hrs by MTT assay; type: functional, cell-based; details: HCT-116, 72 h; outline: as §1
Hepatitis C virus [7] = experiment: Antiviral activity against Hepatitis C virus subtype 2a infected in human HuH7 cells; type: functional, organism-based, Hepacivirus hominis; details: genotype 2a, Huh-7
MRC5 = experiment: Cytostatic activity against human MRC5 cells after 72 hrs by MTT assay; type: ADME, cell-based; details: MRC5, 72 h; outline: as §1
Staphylococcus aureus [8] = experiment: Antibacterial activity against methicillin-resistant Staphylococcus aureus MRSA 4591 after 24 hrs; type: functional, organism-based
Staphylococcus aureus [9] = experiment: Antibacterial activity against Staphylococcus aureus CCM 3953 after 24 hrs; type: functional, organism-based
[10] = Cytotoxicity against human HuH7 cells infected with Hepatitis C virus subtype 1b; type: cell-based, Huh-7
Candida albicans = experiment: Antifungal activity against Candida albicans after 48 hrs; type: functional, organism-based
Hepatitis C virus [11] = experiment: Antiviral activity against Hepatitis C virus subtype 1b infected in human HuH7 cells; type: functional, organism-based, Hepacivirus hominis; details: genotype 1b, Huh-7
[12] = Cytotoxicity against human HuH7 cells infected with Hepatitis C virus subtype 2a; type: cell-based, Huh-7
CCRF-CEM = experiment: Cytostatic activity against human CCRF-CEM cells after 72 hrs by MTT assay; type: functional, cell-based; outline: as §1
[13] = system: Staphylococcus haemolyticus; experiment: Antibacterial activity against methicillin-resistant Staphylococcus haemolyticus A/16568 after 24 hrs; type: functional, organism-based
K562 [14] = experiment: Cytostatic activity against human K562 cells after 72 hrs by MTT assay; type: functional, cell-based; details: K562, 72 h; outline: as §1
BJ = experiment: Cytostatic activity against human BJ cells after 72 hrs by MTT assay; type: ADME, cell-based; outline: as §1
HCT-116 [15] = experiment: Cytostatic activity against human HCT116 cells after 72 hrs by MTT assay; type: functional, cell-based; details: HCT-116, 72 h; outline: as §1
[16] = Antiproliferative activity against human HeLaS3 cells after 72 hrs by XTT assay; type: functional, cell-based; details: HeLa S3, 72 h; outline: as §2
[17] = Cytostatic activity against human CEM-DNR-bulk cells after 72 hrs by MTT assay; type: functional, cell-based; outline: as §1

In the case of `O=c1[nH]cnc2c1c(-c1cccs1)cn2[C@@H]1O[C@H](CO)[C@@H](O)[C@H]1O`, the Activity (Pseudomonas aeruginosa [1]) is reported as “inactive”, the Activity (Pichia kudriavzevii) is reported as “inactive” and the IC50 (A549) is reported as > 20 µM. For the same compound, the Activity (Pseudomonas aeruginosa [2]) was “inactive”, the IC50 (HepG2) was > 20 µM and the Activity (Enterococcus faecalis) was “inactive”. For the same compound, the Activity (Candida tropicalis) was “inactive”, the Activity (Escherichia coli [3]) was “inactive” and the Activity (Candida parapsilosis) was “inactive”. For the same compound, the Activity (Escherichia coli [4]) was “inactive”, the IC50 (HL-60) was > 20 µM and the IC50 (K562 [5]) was > 20 µM. The IC50 (HCT-116 [6]) was > 20 µM, the EC50 (Hepatitis C virus [7]) was > 44 µM and the IC50 (MRC5) was > 100 µM. The Activity (Staphylococcus aureus [8]) was “inactive”, the Activity (Staphylococcus aureus [9]) was “inactive” and the CC50 [10] was > 44 µM. The Activity (Candida albicans) was “inactive”, the EC50 (Hepatitis C virus [11]) was > 44 µM and the CC50 [12] was > 44 µM. For the same compound, the IC50 (CCRF-CEM) was > 20 µM, the Activity [13] was “inactive” and the IC50 (K562 [14]) was > 20 µM. The IC50 (BJ) was > 100 µM, the IC50 (HCT-116 [15]) was > 20 µM and the IC50 [16] was > 20 µM. The IC50 [17] was > 20 µM.
For `C#Cc1cn([C@@H]2O[C@H](CO)[C@@H](O)[C@H]2O)c2ncnc(OC)c12`, the Activity (Pseudomonas aeruginosa [1]) was “inactive”, the Activity (Pichia kudriavzevii) was “inactive” and the IC50 (A549) was 8.16 µM. The Activity (Pseudomonas aeruginosa [2]) was “inactive”, the IC50 (HepG2) was 12.7 µM and the Activity (Enterococcus faecalis) was “inactive”. The Activity (Candida tropicalis) was “inactive”, the Activity (Escherichia coli [3]) was “inactive” and the Activity (Candida parapsilosis) was “inactive”. For the same compound, the Activity (Escherichia coli [4]) was “inactive”, the IC50 (HL-60) was 0.19 µM and the IC50 (K562 [5]) was 0.38 µM. The IC50 (HCT-116 [6]) was 5.14 µM, the EC50 (Hepatitis C virus [7]) was > 44 µM and the IC50 (MRC5) was > 100 µM. For the same compound, the Activity (Staphylococcus aureus [8]) was “inactive”, the Activity (Staphylococcus aureus [9]) was “inactive” and the CC50 [10] was > 44 µM. The Activity (Candida albicans) was “inactive”, the EC50 (Hepatitis C virus [11]) was 0.18 µM and the CC50 [12] was > 44 µM. The IC50 (CCRF-CEM) was > 20 µM, the Activity [13] was “inactive” and the IC50 (K562 [14]) was 0.3 µM. It also gave an IC50 (BJ) of 98.4 µM, an IC50 (HCT-116 [15]) of 4.06 µM and an IC50 [16] of 1.73 µM. For the same compound, the IC50 [17] was 3.49 µM.
For `CSc1ncnc2c1c(-c1cc3ccccc3o1)cn2[C@@H]1O[C@H](CO)[C@@H](O)[C@H]1O`, the Activity (Pseudomonas aeruginosa [1]) was “inactive”, the Activity (Pichia kudriavzevii) was “inactive” and the IC50 (A549) was > 20 µM. The Activity (Pseudomonas aeruginosa [2]) was “inactive”, the IC50 (HepG2) was > 20 µM and the Activity (Enterococcus faecalis) was “inactive”. For the same compound, the Activity (Candida tropicalis) was “inactive”, the Activity (Escherichia coli [3]) was “inactive” and the Activity (Candida parapsilosis) was “inactive”. The Activity (Escherichia coli [4]) was “inactive”, the IC50 (HL-60) was 1.21 µM and the IC50 (K562 [5]) was > 20 µM. The IC50 (HCT-116 [6]) was > 20 µM, the EC50 (Hepatitis C virus [7]) was 29.6 µM and the IC50 (MRC5) was 70.8 µM. The Activity (Staphylococcus aureus [8]) was “inactive”, the Activity (Staphylococcus aureus [9]) was “inactive” and the CC50 [10] was > 44 µM. The Activity (Candida albicans) was “inactive”, the EC50 (Hepatitis C virus [11]) was 8.03 µM and the CC50 [12] was > 44 µM. For the same compound, the IC50 (CCRF-CEM) was > 20 µM, the Activity [13] was “inactive” and the IC50 (K562 [14]) was 17.2 µM. For the same compound, the IC50 (BJ) was 67.2 µM, the IC50 (HCT-116 [15]) was > 20 µM and the IC50 [16] was 1.93 µM. The IC50 [17] was > 20 µM.
In the case of `CSc1ncnc2c1c(-c1cccs1)cn2[C@@H]1O[C@H](CO)[C@@H](O)[C@H]1O`, the Activity (Pseudomonas aeruginosa [1]) is reported as “inactive”, the Activity (Pichia kudriavzevii) is reported as “inactive” and the IC50 (A549) is reported as > 20 µM. For the same compound, the Activity (Pseudomonas aeruginosa [2]) was “inactive”, the IC50 (HepG2) was > 20 µM and the Activity (Enterococcus faecalis) was “inactive”. The Activity (Candida tropicalis) was “inactive”, the Activity (Escherichia coli [3]) was “inactive” and the Activity (Candida parapsilosis) was “inactive”. The Activity (Escherichia coli [4]) was “inactive”, the IC50 (HL-60) was 1.13 µM and the IC50 (K562 [5]) was > 20 µM. The IC50 (HCT-116 [6]) was > 20 µM, the EC50 (Hepatitis C virus [7]) was > 44 µM and the IC50 (MRC5) was > 100 µM. For the same compound, the Activity (Staphylococcus aureus [8]) was “inactive”, the Activity (Staphylococcus aureus [9]) was “inactive” and the CC50 [10] was > 44 µM. For the same compound, the Activity (Candida albicans) was “inactive”, the EC50 (Hepatitis C virus [11]) was 5.42 µM and the CC50 [12] was > 44 µM. The IC50 (CCRF-CEM) was > 20 µM, the Activity [13] was “inactive” and the IC50 (K562 [14]) was 11.6 µM. The IC50 (BJ) was 96.9 µM, the IC50 (HCT-116 [15]) was > 20 µM and the IC50 [16] was 1.96 µM. The IC50 [17] was > 20 µM.
In the case of `Nc1nc2c(c(-c3ccccc3)cn2[C@@H]2O[C@H](CO)[C@@H](O)[C@H]2O)c(=O)[nH]1`, the Activity (Pseudomonas aeruginosa [1]) is reported as “inactive”, the Activity (Pichia kudriavzevii) is reported as “inactive” and the IC50 (A549) is reported as > 100 µM. For the same compound, the Activity (Pseudomonas aeruginosa [2]) was “inactive”, the IC50 (HepG2) was > 20 µM and the Activity (Enterococcus faecalis) was “inactive”. For the same compound, the Activity (Candida tropicalis) was “inactive”, the Activity (Escherichia coli [3]) was “inactive” and the Activity (Candida parapsilosis) was “inactive”. The Activity (Escherichia coli [4]) was “inactive”, the IC50 (HL-60) was > 20 µM and the IC50 (K562 [5]) was > 20 µM. The IC50 (HCT-116 [6]) was > 20 µM, the EC50 (Hepatitis C virus [7]) was > 44 µM and the IC50 (MRC5) was > 100 µM. The Activity (Staphylococcus aureus [8]) was “inactive”, the Activity (Staphylococcus aureus [9]) was “inactive” and the CC50 [10] was > 44 µM. The Activity (Candida albicans) was “inactive”, the EC50 (Hepatitis C virus [11]) was > 44 µM and the CC50 [12] was > 44 µM. For the same compound, the IC50 (CCRF-CEM) was > 100 µM, the Activity [13] was “inactive” and the IC50 (K562 [14]) was > 20 µM. The IC50 (BJ) was > 100 µM, the IC50 (HCT-116 [15]) was > 20 µM and the IC50 [16] was > 20 µM. For the same compound, the IC50 [17] was > 20 µM.
With `CSc1ncnc2c1c(-c1ccccc1)cn2[C@@H]1O[C@H](CO)[C@@H](O)[C@H]1O` the Activity (Pseudomonas aeruginosa [1]) was “inactive”, the Activity (Pichia kudriavzevii) was “inactive” and the IC50 (A549) was > 20 µM. The Activity (Pseudomonas aeruginosa [2]) was “inactive”, the IC50 (HepG2) was > 20 µM and the Activity (Enterococcus faecalis) was “inactive”. For the same compound, the Activity (Candida tropicalis) was “inactive”, the Activity (Escherichia coli [3]) was “inactive” and the Activity (Candida parapsilosis) was “inactive”. For the same compound, the Activity (Escherichia coli [4]) was “inactive”, the IC50 (HL-60) was > 20 µM and the IC50 (K562 [5]) was > 20 µM. The IC50 (HCT-116 [6]) was > 20 µM, the EC50 (Hepatitis C virus [7]) was > 44 µM and the IC50 (MRC5) was > 100 µM. For the same compound, the Activity (Staphylococcus aureus [8]) was “inactive”, the Activity (Staphylococcus aureus [9]) was “inactive” and the CC50 [10] was > 44 µM. For the same compound, the Activity (Candida albicans) was “inactive”, the EC50 (Hepatitis C virus [11]) was 23.3 µM and the CC50 [12] was > 44 µM. For the same compound, the IC50 (CCRF-CEM) was > 20 µM, the Activity [13] was “inactive” and the IC50 (K562 [14]) was > 20 µM. For the same compound, the IC50 (BJ) was > 100 µM, the IC50 (HCT-116 [15]) was > 20 µM and the IC50 [16] was > 20 µM. The IC50 [17] was > 20 µM.
